The results in this text go back to PubChem BioAssay.

Experiment [1] is described as follows: reducers of endogenous Her2 protein level, primary screen, SKBR3 breast tumor cells, AlphaScreen, ATP viability (AID 461;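 active = Her2 level under about 52% in both replicate screens, with viability over 70% of control, limit read from the data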;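 for Her2 level: lower value means less Her2 protein in the cells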;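 for viability: percent of carrier control wells set as 100% viability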). Particulars: 18-24 h, measured here: SKBR3 viability, ATP luminescence, at 10 µM. On the technique in general: Alpha assays give light when donor and acceptor beads are brought close together.
In experiment [2] the target is Receptor tyrosine-protein kinase erbB-2 (Homo sapiens) (UniProt P04626). Described as above. Particulars: 18-24 h, at 10 µM, stronger effect = lower value.
Experiment [3] in a line: SK-BR-3 cell growth inhibitors, pilot screen, 24 h, human (AID 572).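 Note: compound exposure lasted between 18 and 24 h rather than exactly 24 h; 100% = carrier-treated control wells.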 Particulars: SK-BR-3 viability, CellTiter-Glo luminescence, at 10 µM, stronger effect = lower value.
Experiment [4] in a line: HUVEC growth inhibition – cell-based, human, primary screen (AID 575;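 active = viability at or below 30% in both replicate assays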;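 note: 100% = median of untreated cell wells with 0.1% DMSO on each plate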). Particulars: HUVEC proliferation, CellTiter-Glo luminescence, 72 h; at 10 µM; stronger effect = lower value. In outline:
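Test system: primary human umbilical vein endothelial cells. Quantity: 1250 cells/well. Compound: single 10 µM dose, 0.1% DMSO, from 5x medium stock. Timing: 72 h treatment at 37 °C. Detection: ATP-based CellTiter-Glo luminescent read. Benchmarks: vehicle and MePR control wells. Format: 384-well plates coated with collagen.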

A short description of experiment [5]: growth inhibitors of H69AR lung tumor, primary screen, human, duplicate replicates (AID 580;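 active = viability at or under a set limit in both replicates, limit being median viability minus 3 SD, cut at about 48% in these data, passing the limit was not always enough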;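 note: 100% = mean luminescence of untreated wells and 0% = no signal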). Particulars: H69AR lung tumor cells viability, ATP luminescence, 72 h; at 10 µM; stronger effect = lower value.
A short description of experiment [6]: reversal of MRP1-mediated doxorubicin resistance, pilot screen, H69AR cells, doxorubicin co-treatment (AID 601;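 active = viability loss from added drug above about 55%, and viability with drug at most 40%, in both replicates, limit read from the data, passing the limit was not always enough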). Particulars: CellTiter-Glo, 72 h, at 10 µM; for differential viability (reversal): stronger effect = higher value.
Experiment [7] in a line: 384-well plate pilot, post-Golgi transport modulator project, inhibition of yeast transport mutant growth (AID 636; in the data active = inhibition above about 31%). Particulars: absorbance 615 nm, about 18 h, stronger effect = higher value.
Experiment [8] in a line: growth suppression of yeast trafficking mutant, preliminary HTS, modulators of trafficking downstream of Golgi apparatus project, 1536-format plate, OD 615 nm (AID 637; in the data active = inhibition above about 30%). Particulars: yeast transport mutant growth, absorbance 615 nm, 18 h; stronger effect = higher value.
Setting [9] is: H69AR cells + 2 uM doxorubicin, measured here: viability with 2 uM doxorubicin, stronger effect = lower value.
Where [10] appears, read: H69AR cells, compound alone cytotoxicity.

What is called viability is a read-out of living cells in per cent, often relative to untreated cells. One may read the inhibition as the relative decrease from the control value, in per cent.

Activity calls are given as the source filed them.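 Rule for the calls, unless noted: active = viability at or below 10% of carrier control in both of two separate runs; inconclusive = viability at or below 10% in only one of the two runs; inactive = the rest.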

Chain of Receptor tyrosine-protein kinase erbB-2 (Homo sapiens) (P04626 whole entry, looked up): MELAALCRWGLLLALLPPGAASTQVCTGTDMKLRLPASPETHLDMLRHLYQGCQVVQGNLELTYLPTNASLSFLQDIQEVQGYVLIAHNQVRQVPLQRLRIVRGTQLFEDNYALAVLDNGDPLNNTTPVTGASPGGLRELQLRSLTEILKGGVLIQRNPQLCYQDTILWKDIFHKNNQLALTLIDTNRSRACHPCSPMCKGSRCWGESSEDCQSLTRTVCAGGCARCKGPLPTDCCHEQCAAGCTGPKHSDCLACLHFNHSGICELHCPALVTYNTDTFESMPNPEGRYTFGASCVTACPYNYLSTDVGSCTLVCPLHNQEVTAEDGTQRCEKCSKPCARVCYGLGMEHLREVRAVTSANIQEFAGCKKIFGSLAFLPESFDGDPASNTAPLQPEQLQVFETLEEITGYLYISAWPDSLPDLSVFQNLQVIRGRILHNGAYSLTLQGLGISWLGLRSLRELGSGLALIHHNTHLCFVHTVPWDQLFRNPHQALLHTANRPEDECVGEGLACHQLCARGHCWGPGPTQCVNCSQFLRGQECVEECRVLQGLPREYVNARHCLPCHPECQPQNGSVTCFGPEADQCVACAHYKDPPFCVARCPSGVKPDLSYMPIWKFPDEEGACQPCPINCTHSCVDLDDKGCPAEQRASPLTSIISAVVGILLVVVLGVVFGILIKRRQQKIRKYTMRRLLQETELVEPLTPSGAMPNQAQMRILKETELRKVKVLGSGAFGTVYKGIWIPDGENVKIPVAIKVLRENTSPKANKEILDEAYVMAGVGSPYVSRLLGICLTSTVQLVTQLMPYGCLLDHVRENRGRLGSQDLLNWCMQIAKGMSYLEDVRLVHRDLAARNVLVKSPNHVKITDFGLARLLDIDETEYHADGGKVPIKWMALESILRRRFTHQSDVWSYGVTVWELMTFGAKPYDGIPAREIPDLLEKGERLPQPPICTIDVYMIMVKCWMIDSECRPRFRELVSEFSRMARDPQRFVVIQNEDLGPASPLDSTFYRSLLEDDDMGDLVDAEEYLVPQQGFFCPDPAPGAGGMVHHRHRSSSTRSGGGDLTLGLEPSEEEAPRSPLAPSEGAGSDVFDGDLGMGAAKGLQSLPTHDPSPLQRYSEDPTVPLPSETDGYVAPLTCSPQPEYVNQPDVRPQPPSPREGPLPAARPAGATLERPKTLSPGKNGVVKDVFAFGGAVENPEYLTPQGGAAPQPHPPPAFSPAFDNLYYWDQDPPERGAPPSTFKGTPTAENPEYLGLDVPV

On to `CC(C)(C)C(=O)CCN1C(=O)C2(OCCO2)c2ccccc21`, for which the viability was 104% in experiment [1]; 104% (inactive) in experiment [3]; 83.9% (inactive) in experiment [4]; 103% (inactive) in experiment [5]; 94.1% in experiment [6] (setting [9]); 103% in experiment [6] (setting [10]). In addition, in experiment [2], the Her2 level was 106% (inactive). Further, the differential viability (reversal) in experiment [6] (H69AR cells + 2 uM doxorubicin) is 9.06% (inactive). Further, the figures for the inhibition in experiment [7] and in experiment [8] were -1.82% (inactive) and -2.3% (inactive), respectively.
`O=C(C1CCC1)N1CCc2cc(S(=O)(=O)N3CCc4ccccc4C3)ccc21`: the viability in experiment [1] is 88%; in experiment [3], 88% (inactive); in experiment [4] it was 72.1% (inactive); in experiment [5], 89% (inactive); in experiment [6] (setting [9]), 94%; in experiment [6] (setting [10]) it was 89%. The Her2 level in experiment [2] is 97% (inactive). Moreover, the differential viability (reversal) in experiment [6] (H69AR cells + 2 uM doxorubicin) is -5.04% (inactive). Moreover, the inhibition in experiment [7] is -5.47% (inactive); in experiment [8], -7.54% (inactive).
With `OCCNCC(O)Cn1ccc2ccccc21` (stereo not given), the viability was 118% in experiment [1]; 118% (inactive) in experiment [3]; 107% (inactive) in experiment [4]; 88.6% (inactive) in experiment [5]; 88.6% in experiment [6] (setting [9]); 88.6% in experiment [6] (setting [10]). Further, the Her2 level in experiment [2] was 94.5% (inactive). In addition, the differential viability (reversal) in experiment [6] (H69AR cells + 2 uM doxorubicin) was 0.01% (inactive). Besides, the figures for the inhibition in experiment [7] and in experiment [8] were -3.77% (inactive) and -0.16% (inactive), respectively.
Take `COCCOC(=O)c1c(C)nc(SCC(=O)Nc2ccc(OC)cc2)c(C#N)c1-c1ccco1`: the viability is 108% in experiment [1]; 108% (inactive) in experiment [3]; 73.9% (inactive) in experiment [4]; 91% (inactive) in experiment [5]; 76.3% in experiment [6] (setting [9]); 91% in experiment [6] (setting [10]). Besides, the Her2 level in experiment [2] was 87.5% (inactive). Further, in experiment [6] (H69AR cells + 2 uM doxorubicin), the differential viability (reversal) was 14.7% (inactive). Further, the inhibition in experiment [7] was -2.63% (inactive); in experiment [8] it was -5.97% (inactive).
For the molecule `O=C(CSc1ncnc2c1oc1ccccc12)Nc1ccccc1F`, the viability in experiment [1] was 96.5%; in experiment [3], 96.5% (inactive); in experiment [4], 72% (inactive); in experiment [5], 90.5% (inactive); in experiment [6] (setting [9]), 83.1%; in experiment [6] (setting [10]), 90.5%. Besides, the Her2 level in experiment [2] was 101% (inactive). Also, in experiment [6] (H69AR cells + 2 uM doxorubicin), the differential viability (reversal) was 7.33% (inactive). The inhibition in experiment [7] is -2.27% (inactive); in experiment [8], -1.33% (inactive).
As for `O=C(NCCN1CCOCC1)c1csc2c1CCCC2`, the viability in experiment [1] was 97.5%; in experiment [3], 97.5% (inactive); in experiment [4], 95% (inactive); in experiment [5], 102% (inactive); in experiment [6] (setting [9]) it was 86%; in experiment [6] (setting [10]), 102%. The Her2 level in experiment [2] is 83% (inactive). In addition, in experiment [6] (H69AR cells + 2 uM doxorubicin), the differential viability (reversal) was 16.4% (inactive). The inhibition was -7.3% (inactive) in experiment [7] and -1.83% (inactive) in experiment [8].
Regarding `CCCCN(c1ccccc1)S(=O)(=O)c1ccc2c(c1)CCN2C(=O)CCC(=O)O`, the viability is 116% in experiment [1]; 116% (inactive) in experiment [3]; 93.8% (inactive) in experiment [4]; 91.9% (inactive) in experiment [5]; 90% in experiment [6] (setting [9]); 91.9% in experiment [6] (setting [10]). Moreover, the Her2 level in experiment [2] is 100% (inactive). Also, the differential viability (reversal) in experiment [6] (H69AR cells + 2 uM doxorubicin) was 1.98% (inactive). Besides, the values for the inhibition in experiment [7] and in experiment [8] were -1.58% (inactive) and -6.73% (inactive), respectively.
Consider `COc1cccc(CNC(=O)C2CCN(S(=O)(=O)c3ccc(F)cc3)CC2)c1`, for which the viability in experiment [1] is 128%; in experiment [3], 128% (inactive); in experiment [4], 95.1% (inactive); in experiment [5], 97.5% (inactive); in experiment [6] (setting [9]) it was 105%; in experiment [6] (setting [10]), 97.5%. Also, in experiment [2], the Her2 level is 98.5% (inactive). In addition, the differential viability (reversal) in experiment [6] (H69AR cells + 2 uM doxorubicin) was -7.57% (inactive). Also, the figures for the inhibition in experiment [7] and in experiment [8] were -2.37% (inactive) and 0.48% (inactive), respectively.
In the case of `Cc1sc2ncnc(OCC(=O)N3CCN(S(=O)(=O)c4ccc(Cl)cc4)CC3)c2c1C`, the viability in experiment [1] was 92.5%; in experiment [3] it was 92.5% (inactive); in experiment [4], 89.2% (inactive); in experiment [5], 84.8% (inactive); in experiment [6] (setting [9]) it was 84%; in experiment [6] (setting [10]), 84.8%. Besides, the Her2 level in experiment [2] was 86% (inactive). For the same molecule, in experiment [6] (H69AR cells + 2 uM doxorubicin), the differential viability (reversal) was 0.87% (inactive). In addition, the values for the inhibition in experiment [7] and in experiment [8] were 0.53% (inactive) and -0.91% (inactive), respectively.
With `CCC1SC2=NC(C)=C(C(=O)OC)C(c3ccc(C)cc3)N2C1=O` (stereo not given), the viability in experiment [1] is 94%; in experiment [3], 94% (inactive); in experiment [4], 109% (inactive); in experiment [5], 99.6% (inactive); in experiment [6] (setting [9]), 90.6%; in experiment [6] (setting [10]), 99.6%. The Her2 level in experiment [2] is 96% (inactive). Further, the differential viability (reversal) in experiment [6] (H69AR cells + 2 uM doxorubicin) was 9% (inactive). Also, the inhibition was -3.51% (inactive) in experiment [7] and -1.59% (inactive) in experiment [8].
On to `CCN(c1ccc(OC)cc1)S(=O)(=O)c1ccc2c(c1)CCN2C(=O)CCC(=O)O`, for which the viability in experiment [1] was 115%; in experiment [3], 115% (inactive); in experiment [4], 88.9% (inactive); in experiment [5], 92.4% (inactive); in experiment [6] (setting [9]), 90%; in experiment [6] (setting [10]), 92.4%. Moreover, in experiment [2], the Her2 level was 97.5% (inactive). Moreover, in experiment [6] (H69AR cells + 2 uM doxorubicin), the differential viability (reversal) is 2.4% (inactive). Besides, the inhibition in experiment [7] is -3.55% (inactive); in experiment [8] it was -2.06% (inactive).
`COc1cccc(OC)c1C(=O)N1CCN(S(=O)(=O)c2ccc(C)cc2)CC1`: the viability in experiment [1] was 103%; in experiment [3], 103% (inactive); in experiment [4], 87.2% (inactive); in experiment [5] it was 91.4% (inactive); in experiment [6] (setting [9]), 96.7%; in experiment [6] (setting [10]) it was 91.4%. For the same molecule, in experiment [2], the Her2 level is 108% (inactive). Besides, the differential viability (reversal) in experiment [6] (H69AR cells + 2 uM doxorubicin) is -5.23% (inactive). The inhibition is -7.2% (inactive) in experiment [7] and -3.28% (inactive) in experiment [8].
As for `COc1ccc(OCC(=O)N2CCN(C(=O)Cc3ccccc3)CC2)cc1`, the viability was 90% in experiment [1]; 90% (inactive) in experiment [3]; 101% (inactive) in experiment [4]; 84.6% (inactive) in experiment [5]; 96.7% in experiment [6] (setting [9]); 84.6% in experiment [6] (setting [10]). Moreover, in experiment [2], the Her2 level is 96% (inactive). Moreover, the differential viability (reversal) in experiment [6] (H69AR cells + 2 uM doxorubicin) is -12.1% (inactive). The inhibition in experiment [7] is 0% (inactive); in experiment [8] it was 23.2% (inactive).
For `COc1cccc(-n2nc(C(=O)Nc3ccc4c(c3)OCO4)c3ccccc3c2=O)c1`, the viability in experiment [1] was 109%; in experiment [3], 109% (inactive); in experiment [4], 85.1% (inactive); in experiment [5] it was 92.2% (inactive); in experiment [6] (setting [9]) it was 86.3%; in experiment [6] (setting [10]) it was 92.2%. Further, the Her2 level in experiment [2] is 80.5% (inactive). Besides, in experiment [6] (H69AR cells + 2 uM doxorubicin), the differential viability (reversal) is 5.91% (inactive). Further, the inhibition in experiment [7] is -2.16% (inactive); in experiment [8], -1.27% (inactive).
